Active and inactive are the calls of the source. The rule behind the calls is not given here.
Assays:
[1] = target: T1, Human immunodeficiency virus type 1 reverse transcriptase (Human immunodeficiency virus 1, UniProt Q72547); experiment: Inhibition of HIV1 reverse transcriptase using Poly rC.dG template
Influenza A virus = experiment: Antiviral activity against influenza virus H3N2 in MDCK cells; assay type: functional, organism-based
[2] = Selectivity index, ratio of CC50 for CEM cells to EC50 for HIV1 infected CEM cells; assay type: functional, CCRF-CEM
[3] = test system: Human immunodeficiency virus 1; experiment: Antiviral activity against HIV1 3B in CEM cells; assay type: functional, organism-based; conditions: Human immunodeficiency virus 1, 3B, CCRF-CEM
How it was run: (§1)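 CEM cells at 4×10^4 cells/mL infected with virus at ~100 CCID50 per mL of cell suspension, then mixed 1:1 with serial dilutions of compound. After four days, giant cell formation was scored microscopically.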

[4] = Cytotoxicity against CEM cells; assay type: cell-based; conditions: human, CEM (CCRF-CEM) cells
How it was run: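 CEM cells were plated at 300,000–500,000 cells/mL with an equal volume of compound dilutions and incubated 3 days at 37 °C. Cell number was counted with a Coulter counter.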

[5] = target: T1, Human immunodeficiency virus type 1 reverse transcriptase; experiment: Inhibition of HIV1 reverse transcriptase using Poly rA.dT template
How it was run: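 Recombinant HIV-1(IIIB) RT was assayed in 50 mM Tris-HCl pH 7.8 with 5 mM DTT, 300 mM glutathione, 500 µM EDTA, 150 mM KCl, 5 mM MgCl2, BSA and 0.06% Triton X-100. Template/primer was poly(A).oligo(dT) at 0.1 mM with [3H]dTTP at 0.6 µM. Reactions ran 30 min at 37 °C, followed by TCA precipitation and radioactivity counting.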

[6] = test system: Human immunodeficiency virus 2; experiment: Antiviral activity against HIV2 ROD in CEM cells; assay type: functional, organism-based; conditions: Human immunodeficiency virus 2, ROD, CCRF-CEM; how it was run: as §1
[7] = test system: Human immunodeficiency virus 1; experiment: Antiviral activity against HIV1 3B with reverse transcriptase Tyr181Ile mutation; assay type: functional, organism-based; conditions: Human immunodeficiency virus 1, 3B
How it was run: (§2)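 CEM cells at 4×10^4 cells/mL were infected with HIV-1(III_B) strains carrying NNRTI-type RT mutations, at ~100 CCID₅₀ per mL of cell suspension. Infected cells were mixed 1:1 with serial compound dilutions. Giant cell formation was scored microscopically after four days. EC₅₀ is the concentration inhibiting virus-induced cytopathicity by 50%.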

[8] = test system: Human immunodeficiency virus 1; experiment: Antiviral activity against HIV1 3B with reverse transcriptase Lys103 Asn mutation; assay type: functional, organism-based; conditions: Human immunodeficiency virus 1, 3B; how it was run: as §2
[9] = test system: Human immunodeficiency virus 1; experiment: Antiviral activity against HIV1 3B with reverse transcriptase Leu100Ile mutation; assay type: functional, organism-based; conditions: Human immunodeficiency virus 1, 3B; how it was run: as §2
[10] = test system: Human immunodeficiency virus 1; experiment: Antiviral activity against HIV1 3B with reverse transcriptase Tyr181His mutation; assay type: functional, organism-based; conditions: Human immunodeficiency virus 1, 3B
[11] = test system: Human immunodeficiency virus 1; experiment: Antiviral activity against HIV1 3B with reverse transcriptase Tyr181Cys mutation; assay type: functional, organism-based; conditions: Human immunodeficiency virus 1, 3B; how it was run: as §2

| SMILES | IC50 [1] [µM] | Activity (Influenza A virus) | Ratio CC50/EC50 [2] | EC50 [3] [µM] | CC50 [4] [µM] | IC50 [5] [µM] | EC50 [6] [µM] | Ki [1] [µM] | EC50 [7] [µM] | EC50 [8] [µM] | EC50 [9] [µM] | EC50 [10] [µM] | EC50 [11] [µM] |
| --- | --- | --- | --- | --- | --- | --- | --- | --- | --- | --- | --- | --- | --- |
| CCN(CC)CCCN1C(=O)CSC1C12CC3CC(CC(C3)C1)C2 (stereo unspecified) | > 571 | inactive | 3.1 | 28 | 89 | > 571 | > 57 |  |  |  |  |  |  |
| CCN(CC)CCN1C(=O)CSC1C12CC3CC(CC(C3)C1)C2 (stereo unspecified) | 475 | inactive | 7.2 | 7.7 | 56 | 481 | > 59 |  |  |  |  |  |  |
| Cc1cccc(N2C(=O)CSC2C23CC4CC(CC(C4)C2)C3)n1 (stereo unspecified) | 40 | inactive | 14 | 21 | > 304 | 43 | > 304 |  |  |  |  |  |  |
| O=C1CSC(C23CC4CC(CC(C4)C2)C3)N1c1ccccn1 (stereo unspecified) |  | inactive | <1 | > 318 | > 318 |  | > 318 |  |  |  |  |  |  |
| COc1ccc(N2C(=O)CSC2C23CC4CC(CC(C4)C2)C3)cc1 (stereo unspecified) |  | inactive | <6 | > 12 | 74 |  | > 12 |  |  |  |  |  |  |
| O=C1CSC(C23CC4CC(CC(C4)C2)C3)N1c1ccc(Cl)c(C(F)(F)F)c1 (stereo unspecified) |  | inactive | <1 | > 48 | > 240 |  | > 48 |  |  |  |  |  |  |
| O=C1CSC(C23CC4CC(CC(C4)C2)C3)N1c1ccc(Br)cc1 (stereo unspecified) |  | inactive | <1 | > 255 | ≥ 255 |  | > 255 |  |  |  |  |  |  |
| CN(C)CCCN1C(=O)CSC1C12CC3CC(CC(C3)C1)C2 (stereo unspecified) | ≥ 620 | inactive | 4 | 31 | 122 | > 620 | > 62 |  |  |  |  |  |  |
| O=C1CSC(C23CC4CC(CC(C4)C2)C3)N1c1ccncc1 (stereo unspecified) |  | inactive | <2.5 | > 63 | 159 |  | > 63 |  |  |  |  |  |  |
| Cc1ccnc2c1NC(=O)c1cccnc1N2C1CC1 [NEVIRAPINE] |  |  |  |  | > 50 |  | > 50 |  |  |  |  |  |  |
| Cc1cccnc1N1C(=O)CSC1C12CC3CC(CC(C3)C1)C2 (stereo unspecified) |  | inactive | <2.5 | > 12 | 29 |  | > 12 |  |  |  |  |  |  |
| N#Cc1ccc(N2C(=O)CSC2C23CC4CC(CC(C4)C2)C3)cc1 (stereo unspecified) |  | inactive | <=1 | > 295 | ≥ 295 |  | > 295 |  |  |  |  |  |  |
| O=C1CSC(C23CC4CC(CC(C4)C2)C3)N1c1ccc(F)cc1 (stereo unspecified) |  | inactive | <=1 | > 302 | ≥ 302 |  | > 302 |  |  |  |  |  |  |
| Cc1ccc(N2C(=O)CSC2C23CC4CC(CC(C4)C2)C3)nc1 (stereo unspecified) |  | inactive | <4.8 | > 12 | 59 |  | > 12.4 |  |  |  |  |  |  |
| O=C1CSC(C23CC4CC(CC(C4)C2)C3)N1CCN1CCCCC1 (stereo unspecified) |  | inactive | <4 | > 11 | 44 |  | > 11 |  |  |  |  |  |  |
| Cc1ccnc(N2C(=O)CSC2C23CC4CC(CC(C4)C2)C3)c1 (stereo unspecified) | 40 | inactive | >54 | 5.6 | > 304 | 88 | > 304 |  |  |  |  |  |  |
| O=C1CSC(C23CC4CC(CC(C4)C2)C3)N1c1cccnc1 (stereo unspecified) | ≥ 636 | inactive | <=3 | ≥ 32 | 105 | ≥ 636 | > 63 |  |  |  |  |  |  |
| Cc1cc(C)nc(N2C(=O)CSC2C23CC4CC(CC(C4)C2)C3)c1 (stereo unspecified) | 29 |  | 120 | 0.35 | 42 | 38 | > 11.7 |  |  |  |  |  |  |
| CN(C)CCN1C(=O)CSC1C12CC3CC(CC(C3)C1)C2 (stereo unspecified) | > 648 | inactive | 1.9 | 65 | 125 | > 648 | > 65 |  |  |  |  |  |  |
| Cc1cc(C)nc(N2C(=O)CS[C@H]2C23CC4CC(CC(C4)C2)C3)c1 | > 584 | inactive | 3.8 | 12 | 44 | > 584 | > 58 |  |  |  |  |  |  |
| O=C1CSC(C23CC4CC(CC(C4)C2)C3)N1c1ccc(I)cc1 (stereo unspecified) |  | inactive | <=1 | > 228 | ≥ 228 |  | > 45 |  |  |  |  |  |  |
| O=C1CSC(C23CC4CC(CC(C4)C2)C3)N1CCN1CCOCC1 (stereo unspecified) |  | inactive | <3 | > 57 | 140 |  | > 57.1 |  |  |  |  |  |  |
| O=C1CSC(C23CC4CC(CC(C4)C2)C3)N1c1ccc(Cl)cc1 (stereo unspecified) |  | inactive | <=5 | > 57 | ≥ 287 |  | > 57.5 |  |  |  |  |  |  |
| Cc1cc(C)nc(N2C(=O)CS[C@@H]2C23CC4CC(CC(C4)C2)C3)c1 | 19 | inactive | 198 | 0.178 | 35 | 20 | > 12 | 12 | > 12 | 1.5 | 2.3 | > 12 | 8.2 |
| O=c1[nH]cnc2c1ncn2[C@H]1CC[C@@H](CO)O1 [DIDANOSINE] |  |  | >54 | 4.6 | > 250 |  |  |  |  |  |  |  |  |
| Cc1cc(C)nc(N2C(=O)CSC2C)c1 (stereo unspecified) | ≥ 900 |  | >450 | > 450 | > 450 | > 900 | > 450 |  |  |  |  |  |  |

Reference: ChEMBL document CHEMBL1147853, “Synthesis and anti-HIV studies of 2-adamantyl-substituted thiazolidin-4-ones” (Eur J Med Chem, 2007)
